Test: Inhibition of ADP-induced human platelet aggregation.
Format: functional
Method in brief: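 ADP-induced aggregation of human platelets measured in platelet-rich plasma by aggregometry. Protocol follows earlier reports. IC50 values come from a single experiment or from the mean of duplicates.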

Row | Structure (SMILES) | IC50 [µM]
1 | O=C(O)c1cccc(OCCCc2nc(-c3ccccc3)c(-c3ccccc3)o2)c1 | > 80
2 | O=C(O)COc1cccc(-c2nc(-c3ccccc3)c(-c3ccccc3)o2)c1 | > 84
3 | c1ccc(-c2nc(CCc3cccc(OCC4N=NN=N4)c3)oc2-c2ccccc2)cc1 | 1.5
4 | O=C(O)CCCCOc1ccccc1Cc1nc(-c2ccccc2)c(-c2ccccc2)o1 | > 74
5 | O=C(O)COc1cccc(/C=C/c2nc(-c3ccccc3)c(-c3ccccc3)o2)c1 | 13
6 | O=C(O)c1cccc(OCCCCc2nc(-c3ccccc3)c(-c3ccccc3)o2)c1 | > 77
7 | O=C(O)CCCCCCCCc1nc(-c2ccccc2)c(-c2ccccc2)o1 | 2.5
8 | O=C(O)COc1ccccc1CCc1nc(-c2ccccc2)c(-c2ccccc2)o1 | > 80
9 | O=C(O)CCCCOc1ccccc1-c1nc(-c2ccccc2)c(-c2ccccc2)o1 | > 77
10 | O=C(O)CCCCOc1cccc(-c2nc(-c3ccccc3)c(-c3ccccc3)o2)c1 | 4.6
11 | O=C(O)CCCOc1ccc(Cc2nc(-c3ccccc3)c(-c3ccccc3)o2)cc1 | > 76
12 | O=C(O)CCCCCCc1nc(-c2ccccc2)c(-c2ccccc2)o1 | > 91
13 | O=C(O)/C=C/c1cccc(CCc2nc(-c3ccccc3)c(-c3ccccc3)o2)c1 | 0.66
14 | O=C(O)CCCOc1ccccc1/C=C/c1nc(-c2ccccc2)c(-c2ccccc2)o1 | > 75
15 | O=C(O)C(CCCCCCCc1nc(-c2ccccc2)c(-c2ccccc2)o1)C(=O)O | > 76
16 | O=C(O)CCCCOc1ccc(-c2nc(-c3ccccc3)c(-c3ccccc3)o2)cc1 | > 77
17 | O=C(O)CCCOc1cccc(/C=C/c2nc(-c3ccccc3)c(-c3ccccc3)o2)c1 | > 75
18 | CC(C)(Oc1cccc(CCc2nc(-c3ccccc3)c(-c3ccccc3)o2)c1)C(=O)O | > 75
19 | COc1ccc(/C=C/c2nc(-c3ccccc3)c(-c3ccccc3)o2)cc1OCC(=O)O | > 75
20 | O=C(O)CCCOc1ccc(/C=C/c2nc(-c3ccccc3)c(-c3ccccc3)o2)cc1 | > 75
21 | O=C(O)CCc1cccc(CCc2nc(-c3ccccc3)c(-c3ccccc3)o2)c1 | 16
22 | O=C(O)CCCCCCCCCc1nc(-c2ccccc2)c(-c2ccccc2)o1 | > 80
23 | O=C(O)CCCOc1ccccc1CCc1nc(-c2ccccc2)c(-c2ccccc2)o1 | > 75
24 | O=C(O)c1ccc(OCCCCc2nc(-c3ccccc3)c(-c3ccccc3)o2)cc1 | > 77
25 | O=C(O)COc1ccc(Cc2nc(-c3ccccc3)c(-c3ccccc3)o2)cc1 | > 82
26 | O=C(O)/C=C/c1cccc(OCc2nc(-c3ccccc3)c(-c3ccccc3)o2)c1 | 14
27 | COc1ccc(CCc2nc(-c3ccccc3)c(-c3ccccc3)o2)cc1OCC(=O)O | > 75

Row | Structure (SMILES) | IC50 [µM]
28 | COc1c(CCc2nc(-c3ccccc3)c(-c3ccccc3)o2)cccc1OCC(=O)O | 1.4
29 | O=C(O)CCc1cccc(OCc2nc(-c3ccccc3)c(-c3ccccc3)o2)c1 | > 80
30 | COc1ccc(OCC(=O)O)cc1/C=C/c1nc(-c2ccccc2)c(-c2ccccc2)o1 | > 75
31 | O=C(O)CCCOc1cccc(Cc2nc(-c3ccccc3)c(-c3ccccc3)o2)c1 | > 76
32 | O=C(O)c1ccc(OCCCc2nc(-c3ccccc3)c(-c3ccccc3)o2)cc1 | 40
33 | O=C(O)COc1ccc(CCc2nc(-c3ccccc3)c(-c3ccccc3)o2)cc1 | 9
34 | O=C(O)COc1cccc(/C=C\c2nc(-c3ccccc3)c(-c3ccccc3)o2)c1 | 0.18
35 | O=C(O)COc1ccc(/C=C/c2nc(-c3ccccc3)c(-c3ccccc3)o2)cc1 | 10
36 | O=C(O)COc1cccc(CSc2nc(-c3ccccc3)c(-c3ccccc3)o2)c1 | 9.6
37 | O=C(O)CCCOc1ccccc1-c1nc(-c2ccccc2)c(-c2ccccc2)o1 | > 80
38 | O=C(O)COc1cccc(OCc2nc(-c3ccccc3)c(-c3ccccc3)o2)c1 | 1.2
39 | O=C(O)COc1ccccc1/C=C/c1nc(-c2ccccc2)c(-c2ccccc2)o1 | > 80
40 | O=C(O)COc1cccc(C#Cc2nc(-c3ccccc3)c(-c3ccccc3)o2)c1 | 60
41 | O=C(O)CCCCc1nc(-c2ccccc2)c(-c2ccccc2)o1 | > 100
42 | CC(Oc1cccc(CCc2nc(-c3ccccc3)c(-c3ccccc3)o2)c1)C(=O)O (stereo not drawn) | 4
43 | O=C(O)CCCCCCCc1nc(-c2ccccc2)c(-c2ccccc2)o1 | > 88
44 | O=C(O)CCCc1nc(-c2ccccc2)c(-c2ccccc2)o1 | > 104
45 | O=C(O)COc1cccc(Cc2nc(-c3ccccc3)c(-c3ccccc3)o2)c1 | > 82
46 | COc1ccc(OCC(=O)O)cc1CCc1nc(-c2ccccc2)c(-c2ccccc2)o1 | > 75
47 | O=C(O)CCCOc1cccc(-c2nc(-c3ccccc3)c(-c3ccccc3)o2)c1 | 80
48 | O=C(O)CCCOc1ccc(-c2nc(-c3ccccc3)c(-c3ccccc3)o2)cc1 | > 80
49 | COc1c(/C=C/c2nc(-c3ccccc3)c(-c3ccccc3)o2)cccc1OCC(=O)O | 0.5
50 | CCCCC[C@H](O)/C=C/[C@@H]1[C@H]2C/C(=C/CCCC(=O)O)O[C@H]2C[C@H]1O [EPOPROSTENOL] | 8
51 | CC#CCC(C)[C@H](O)/C=C/[C@@H]1[C@H]2C/C(=C/CCCC(=O)O)C[C@H]2C[C@H]1O (stereo partly drawn) [ILOPROST] | 2
52 | O=C(O)CCCCCCCOc1nc(-c2ccccc2)c(-c2ccccc2)n1-c1ccccc1 [OCTIMIBATE] | 1.02
53 | O=C(O)CCc1nc(-c2ccccc2)c(-c2ccccc2)o1 [OXAPROZIN] | > 100
